Test results taken from ChEMBL document CHEMBL3351561, “Discovery of 9-(1-anilinoethyl)-2-morpholino-4-oxo-pyrido[1,2-a]pyrimidine-7-carboxamides as PI3Kβ/δ inhibitors for the treatment of PTEN-deficient tumours” (Bioorg Med Chem Lett, 2014).
Values after ≈ are worked out from the molar mass of the structure shown.

Tests used:
[1] = Total plasma concentration in SCID mouse xenografted with PTEN-null human PC3 cells at 100 mg/kg, po measured after 8 hrs; type: ADME, organism-based, PC-3; design: dose 100 mg/kg, route oral
Method in brief: (§1)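 Total plasma concentration was measured in SCID mice carrying PC3 xenografts after a single oral dose given as a suspension (50, 100 or 200 mg/kg). Samples were taken at 0.5 to 8 h.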

Mus musculus [2] = experiment: Inhibition of Akt phosphorylation in SCID mouse xenografted with PTEN-null human PC3 cells at 100 mg/kg, po measured after 1 hr; type: functional; details: PC-3, 1 h
Method in brief: (§2)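 SCID mice carrying PTEN-null PC3 prostate xenografts received a single oral dose as a suspension (50, 100 or 200 mg/kg).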

Mus musculus [3] = experiment: Inhibition of Akt phosphorylation in SCID mouse xenografted with PTEN-null human PC3 cells at 100 mg/kg, po measured after 8 hrs; type: functional; details: PC-3, 8 h; method in brief: as §2
[4] = Ratio of total plasma concentration in PTEN-null human PC3 cells xenografted in SCID mouse at 100 mg/kg, po single dose at 4 hrs to IC50 for PI3Kbeta in human MAD-MB-468 cells; design: species or system PC-3
[5] = Ratio of total plasma concentration in PTEN-null human PC3 cells xenografted in SCID mouse at 100 mg/kg, po single dose at 1 hrs to IC50 for PI3Kbeta in human MAD-MB-468 cells; design: species or system PC-3
[6] = Ratio of total plasma concentration in PTEN-null human PC3 cells xenografted in SCID mouse at 100 mg/kg, po single dose at 8 hrs to IC50 for PI3Kbeta in human MAD-MB-468 cells; design: species or system PC-3
[7] = molecular target: T1, Phosphatidylinositol 4,5-bisphosphate 3-kinase catalytic subunit beta isoform (Homo sapiens, UniProt P42338); experiment: Inhibition of PI3Kbeta in human MAD-MB-468 cells assessed as inhibition of Ser473 Akt phosphorylation by cellular potency assay
T1 sequence (P42338 whole entry, canonical isoform): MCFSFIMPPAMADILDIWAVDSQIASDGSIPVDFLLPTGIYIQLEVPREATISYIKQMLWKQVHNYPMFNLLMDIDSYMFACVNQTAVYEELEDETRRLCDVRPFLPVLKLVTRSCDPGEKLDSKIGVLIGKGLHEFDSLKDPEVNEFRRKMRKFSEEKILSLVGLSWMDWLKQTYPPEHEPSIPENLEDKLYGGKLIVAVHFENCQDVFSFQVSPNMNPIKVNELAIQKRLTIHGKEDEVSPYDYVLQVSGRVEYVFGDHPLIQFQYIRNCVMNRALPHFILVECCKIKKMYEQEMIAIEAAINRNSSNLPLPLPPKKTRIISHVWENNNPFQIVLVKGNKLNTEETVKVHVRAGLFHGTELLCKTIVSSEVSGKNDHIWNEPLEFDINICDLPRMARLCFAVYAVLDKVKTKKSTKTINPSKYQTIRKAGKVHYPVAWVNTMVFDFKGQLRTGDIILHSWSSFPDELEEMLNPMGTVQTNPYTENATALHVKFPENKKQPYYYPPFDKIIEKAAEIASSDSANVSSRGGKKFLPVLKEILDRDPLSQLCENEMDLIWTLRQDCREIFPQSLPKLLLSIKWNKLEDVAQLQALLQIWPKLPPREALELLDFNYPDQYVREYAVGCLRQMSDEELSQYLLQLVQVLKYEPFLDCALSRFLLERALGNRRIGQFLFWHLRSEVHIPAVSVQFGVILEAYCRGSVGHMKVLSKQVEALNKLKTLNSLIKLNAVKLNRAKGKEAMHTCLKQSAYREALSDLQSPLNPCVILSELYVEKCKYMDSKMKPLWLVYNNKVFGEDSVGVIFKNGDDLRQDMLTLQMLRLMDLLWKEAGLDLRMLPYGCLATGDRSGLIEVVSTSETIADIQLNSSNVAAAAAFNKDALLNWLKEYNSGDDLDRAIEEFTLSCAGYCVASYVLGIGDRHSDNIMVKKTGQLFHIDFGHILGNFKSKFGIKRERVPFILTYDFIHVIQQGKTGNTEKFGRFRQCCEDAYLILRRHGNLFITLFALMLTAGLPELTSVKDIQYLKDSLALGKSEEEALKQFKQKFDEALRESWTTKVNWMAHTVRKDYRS

[8] = Apparent permeability from apical (pH 6.5) to […] of human Caco2 cells; type: ADME, cell-based; details: Caco-2, pH 6.5
[9] = Buffer/octanol partition coefficient, log D of the compound at pH 7.4 by shake flask method; type: physicochemical
Method in brief: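 LogD at pH 7.4 was measured by shake-flask with a buffer/octanol volume ratio of 100:1.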

[10] = Intrinsic clearance in human hepatocytes measured per 10^6 cells; type: ADME, cell-based, Hepatocyte; details: read-out: CLH
Method in brief: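 Intrinsic clearance was measured in human hepatocytes and is expressed in µL/min/10^6 cells.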

[11] = Solubility of the compound in phosphate buffer at pH 7.4; type: physicochemical
Method in brief: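 Solubility was measured from solid material in phosphate buffer at pH 7.4.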

[12] = molecular target: T2, Phosphatidylinositol 4,5-bisphosphate 3-kinase catalytic subunit alpha isoform (Homo sapiens, UniProt P42336); experiment: Inhibition of human recombinant PI3Kalpha assessed as depletion of ATP substrate by Ultra Glo luciferase assay
T2 sequence (P42336 whole entry, canonical isoform): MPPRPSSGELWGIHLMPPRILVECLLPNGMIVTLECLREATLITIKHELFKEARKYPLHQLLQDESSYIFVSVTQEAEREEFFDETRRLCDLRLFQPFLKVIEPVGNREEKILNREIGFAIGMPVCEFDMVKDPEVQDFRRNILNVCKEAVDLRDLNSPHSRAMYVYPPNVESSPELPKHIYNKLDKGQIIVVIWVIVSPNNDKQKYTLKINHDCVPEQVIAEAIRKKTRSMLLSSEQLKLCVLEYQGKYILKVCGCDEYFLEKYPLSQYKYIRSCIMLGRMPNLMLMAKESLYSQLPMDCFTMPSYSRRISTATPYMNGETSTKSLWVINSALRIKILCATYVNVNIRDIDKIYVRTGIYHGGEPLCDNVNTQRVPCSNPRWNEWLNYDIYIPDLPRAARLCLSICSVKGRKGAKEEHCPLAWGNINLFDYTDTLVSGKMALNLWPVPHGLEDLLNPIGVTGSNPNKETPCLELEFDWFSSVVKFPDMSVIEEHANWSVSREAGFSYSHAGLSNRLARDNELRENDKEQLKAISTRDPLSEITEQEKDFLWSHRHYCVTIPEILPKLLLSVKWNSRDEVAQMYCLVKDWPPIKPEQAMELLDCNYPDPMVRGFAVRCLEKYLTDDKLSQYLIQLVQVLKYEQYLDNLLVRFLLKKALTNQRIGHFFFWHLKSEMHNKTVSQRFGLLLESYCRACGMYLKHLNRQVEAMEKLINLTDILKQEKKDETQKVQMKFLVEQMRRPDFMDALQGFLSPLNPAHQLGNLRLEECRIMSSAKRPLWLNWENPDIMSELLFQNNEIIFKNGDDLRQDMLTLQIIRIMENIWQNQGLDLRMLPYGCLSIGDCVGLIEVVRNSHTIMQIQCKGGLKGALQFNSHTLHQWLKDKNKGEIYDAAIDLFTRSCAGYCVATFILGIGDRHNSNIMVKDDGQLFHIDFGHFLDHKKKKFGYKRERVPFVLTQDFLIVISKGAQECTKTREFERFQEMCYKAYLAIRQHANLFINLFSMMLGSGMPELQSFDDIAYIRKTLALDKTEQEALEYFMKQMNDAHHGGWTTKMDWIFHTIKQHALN
Method in brief: (§3)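 Enzyme IC50s are reported as the geometric mean of 3 or more values.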

[13] = molecular target: T1, Phosphatidylinositol 4,5-bisphosphate 3-kinase catalytic subunit beta isoform; experiment: Inhibition of human recombinant PI3Kbeta assessed as depletion of ATP substrate by Ultra Glo luciferase assay; method in brief: as §3
[14] = molecular target: Phosphatidylinositol 4,5-bisphosphate 3-kinase catalytic subunit gamma isoform (Homo sapiens, UniProt P48736); experiment: Inhibition of human recombinant PI3Kgamma assessed as depletion of ATP substrate by Ultra Glo luciferase assay; method in brief: as §3
Phosphatidylinositol 4,5-bisphosphate 3-kinase catalytic subunit gamma isoform, sequence (P48736 whole entry, canonical isoform): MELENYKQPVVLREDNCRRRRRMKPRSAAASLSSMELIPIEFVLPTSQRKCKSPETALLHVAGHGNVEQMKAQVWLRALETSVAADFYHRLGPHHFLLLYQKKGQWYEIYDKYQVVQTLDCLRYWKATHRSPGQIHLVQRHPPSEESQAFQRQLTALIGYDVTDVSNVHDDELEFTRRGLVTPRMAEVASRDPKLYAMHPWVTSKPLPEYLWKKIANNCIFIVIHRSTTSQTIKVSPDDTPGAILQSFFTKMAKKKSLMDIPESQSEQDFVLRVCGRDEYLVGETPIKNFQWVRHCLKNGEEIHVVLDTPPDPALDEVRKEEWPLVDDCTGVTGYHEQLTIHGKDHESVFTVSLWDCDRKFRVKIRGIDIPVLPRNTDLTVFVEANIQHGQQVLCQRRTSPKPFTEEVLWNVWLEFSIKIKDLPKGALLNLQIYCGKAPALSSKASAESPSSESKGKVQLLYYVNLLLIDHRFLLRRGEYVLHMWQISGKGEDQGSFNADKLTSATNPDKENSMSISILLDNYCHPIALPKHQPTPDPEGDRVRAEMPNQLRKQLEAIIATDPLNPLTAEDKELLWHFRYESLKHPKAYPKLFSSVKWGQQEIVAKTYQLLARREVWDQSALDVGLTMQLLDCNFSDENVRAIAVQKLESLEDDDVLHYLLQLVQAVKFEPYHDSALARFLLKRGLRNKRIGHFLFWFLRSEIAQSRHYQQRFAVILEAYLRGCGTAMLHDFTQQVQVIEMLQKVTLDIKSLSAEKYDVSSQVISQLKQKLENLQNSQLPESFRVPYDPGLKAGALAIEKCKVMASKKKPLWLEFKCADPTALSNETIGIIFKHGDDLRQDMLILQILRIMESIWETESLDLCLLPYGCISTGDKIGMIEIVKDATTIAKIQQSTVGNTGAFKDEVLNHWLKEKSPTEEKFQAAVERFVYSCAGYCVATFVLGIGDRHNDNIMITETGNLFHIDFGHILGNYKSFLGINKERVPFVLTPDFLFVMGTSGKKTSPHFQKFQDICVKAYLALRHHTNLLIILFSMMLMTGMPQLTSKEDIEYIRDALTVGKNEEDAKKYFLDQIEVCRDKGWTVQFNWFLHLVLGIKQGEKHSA

[15] = molecular target: T3, Phosphatidylinositol 4,5-bisphosphate 3-kinase catalytic subunit delta isoform (Homo sapiens, UniProt O00329); experiment: Inhibition of human recombinant PI3Kdelta assessed as depletion of ATP substrate by Ultra Glo luciferase assay; method in brief: as §3
T3 sequence (O00329 whole entry): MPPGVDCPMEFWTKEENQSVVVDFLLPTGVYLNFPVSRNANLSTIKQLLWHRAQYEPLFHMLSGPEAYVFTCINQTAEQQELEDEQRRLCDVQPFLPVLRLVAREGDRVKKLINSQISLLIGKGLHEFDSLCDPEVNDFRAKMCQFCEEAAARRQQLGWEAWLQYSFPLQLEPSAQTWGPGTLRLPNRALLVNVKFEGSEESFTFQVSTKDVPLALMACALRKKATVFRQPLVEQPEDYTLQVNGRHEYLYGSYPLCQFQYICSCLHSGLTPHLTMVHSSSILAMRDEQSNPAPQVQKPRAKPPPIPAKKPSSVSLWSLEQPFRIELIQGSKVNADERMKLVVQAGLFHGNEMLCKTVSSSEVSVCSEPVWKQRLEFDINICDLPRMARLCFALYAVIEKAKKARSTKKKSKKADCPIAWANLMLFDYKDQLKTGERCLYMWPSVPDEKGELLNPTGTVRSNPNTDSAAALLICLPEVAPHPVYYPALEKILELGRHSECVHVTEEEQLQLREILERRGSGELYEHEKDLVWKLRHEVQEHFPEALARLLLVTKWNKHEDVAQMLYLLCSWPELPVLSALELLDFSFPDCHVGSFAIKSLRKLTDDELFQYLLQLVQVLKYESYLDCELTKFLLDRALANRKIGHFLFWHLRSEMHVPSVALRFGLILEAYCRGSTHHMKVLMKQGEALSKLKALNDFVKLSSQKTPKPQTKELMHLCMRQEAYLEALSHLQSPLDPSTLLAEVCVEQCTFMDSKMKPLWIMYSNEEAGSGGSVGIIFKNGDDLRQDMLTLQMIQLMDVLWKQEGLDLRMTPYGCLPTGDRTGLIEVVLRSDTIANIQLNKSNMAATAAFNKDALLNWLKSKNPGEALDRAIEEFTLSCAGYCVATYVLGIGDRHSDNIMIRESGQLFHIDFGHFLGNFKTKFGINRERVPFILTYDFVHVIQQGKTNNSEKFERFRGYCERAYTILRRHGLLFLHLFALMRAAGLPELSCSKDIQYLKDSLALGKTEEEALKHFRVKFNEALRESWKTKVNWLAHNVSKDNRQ

[16] = molecular target: T2, Phosphatidylinositol 4,5-bisphosphate 3-kinase catalytic subunit alpha isoform; experiment: Inhibition of PI3Kalpha in human BT474 cells assessed as inhibition of […] Akt phosphorylation after 2 hrs by fluorescence assay; type: cell-based, BT-474
Method in brief: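 BT474 cells were seeded in DMEM with 10% FCS and 1% glutamine and left to adhere overnight, then treated with compound in DMSO for 2 h at 37 °C and 5% CO2. Cells were lysed with a phosphatase/protease-inhibitor buffer. Lysate was captured on anti-total-Akt plates, probed with anti-phospho-Akt Thr308 and an HRP secondary, and read by fluorescence (ex 325/em 420 nm). Values are the geometric mean of ≥2 determinations.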

[17] = Fraction unbound in mouse plasma; type: ADME, cell-free
Method in brief: (§4)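 Protein binding was measured in nude mouse plasma and in human plasma and is expressed as fraction unbound (%).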

[18] = Fraction unbound in human plasma; type: ADME, cell-free; method in brief: as §4
[19] = Clearance in mouse plasma at 5 umol/kg, iv and 30 umol/kg, po; type: ADME, organism-based
Method in brief: (§5)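 […] mice were dosed at 5 µmol/kg i.v. and 30 µmol/kg p.o. Clearance is given in mL/min/kg and oral bioavailability in %.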

[20] = Bioavailability in mouse plasma at 5 umol/kg, iv and 30 umol/kg, po; type: ADME, organism-based; method in brief: as §5
Mus musculus [21] = experiment: Inhibition of Akt phosphorylation in SCID mouse xenografted with PTEN-null human PC3 cells at 100 mg/kg, po measured after 4 hrs; type: functional; details: PC-3, 4 h; method in brief: as §2
[22] = Total plasma concentration in SCID mouse xenografted with PTEN-null human PC3 cells at 100 mg/kg, po measured after 4 hrs; type: ADME, organism-based, PC-3; design: dose 100 mg/kg, route oral; method in brief: as §1
[23] = Total plasma concentration in SCID mouse xenografted with PTEN-null human PC3 cells at 100 mg/kg, po measured after 1 hr; type: ADME, organism-based, PC-3; design: dose 100 mg/kg, route oral; method in brief: as §1

Molecule C[C@@H](Nc1cc(F)cc(F)c1)c1cc(C(=O)N(C)C)cn2c(=O)cc(N3CCOCC3)nc12 has a concentration at 8 h [1] of 2.6 µM, an inhibition in vivo at 100 mg/kg (Mus musculus [2]) of 92% and an inhibition in vivo at 100 mg/kg (Mus musculus [3]) of 56%. For the same molecule, the Ratio [4] was 106, the Ratio [5] was 204 and the Ratio [6] was 41. It also gave an IC50 [7] of 3 nM, a Papp A→B [8] of 50 ×10⁻⁶ cm/s and a logD [9] of 3. The hepatocyte CLint [10] was 11 µL/min/1e6 cells, the solubility [11] was 15 µM (≈ 6.86 µg/mL) and the IC50 [12] was 75 nM. It also gave an IC50 [13] of 5 nM, an IC50 [14] of 510 nM and an IC50 [15] of 32 nM. It also gave an IC50 [16] of 1200 nM, a fraction unbound [17] of 0.047 and a fraction unbound [18] of 0.12. It also gave a clearance [19] of 82 mL/min/kg, a bioavailability [20] of 31% and an inhibition in vivo at 100 mg/kg (Mus musculus [21]) of 80%. It also gave a concentration at 4 h [22] of 6.8 µM and a concentration at 1 h [23] of 13 µM.
